{"source": "paper PMC4834983", "about": "(Journal of medicinal chemistry, 2015)", "key": {"pJAK2": {"system": "pJAK2", "assay": "Immunoblotting, U251MG glioma cells", "assay_type": "cell-based, human", "details": "5 μM", "outline": "(§1)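 U251MG cells given 5 μM test compound for 0–24 h. Whole-cell lysates of equal total protein immunoblotted for pErk1/2, Erk1/2, pS-Akt, Akt, pJAK2, JAK2, SOCS3 and PTP1B, with β-actin or GAPDH as loading reference.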"}, "G22 cells [1]": {"system": "G22 cells", "assay": "3D spheroid assay", "assay_type": "cell-based, human", "details": "5 μM, treated once"}, "pErk1/2MAPK [2]": {"system": "pErk1/2MAPK", "assay": "Immunoblotting, EGF-stimulated NIH3T3/hEGFR fibroblasts", "assay_type": "cell-based, mouse", "details": "5 μM pre-treatment", "outline": "(§2)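 NIH3T3/hEGFR fibroblasts pretreated with or without 5 μM test compound for 3 h, then stimulated with 1 μg/ml EGF for 12 min. Whole-cell lysates, equal total protein, immunoblotted for pStat1/Stat1, pStat5/Stat5 and pErk1/2/Erk1/2.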"}, "pS-Akt": {"system": "pS-Akt", "assay": "Immunoblotting, U251MG glioma cells", "assay_type": "cell-based, human", "details": "5 μM", "outline": "as §1"}, "G12 cells": {"system": "G12 cells", "assay": "Growth of glioma patient-derived xenograft cells in vitro", "assay_type": "cell-based", "details": "Homo sapiens, read-out: inhibitory activity against G12 cell growth"}, "[3]": {"system": "suppressors of cytokine signaling (SOCS)3", "assay": "Immunoblotting, U251MG glioma cells", "assay_type": "cell-based, human", "details": "5 μM", "outline": "as §1"}, "U251MG cells [4]": {"system": "U251MG cells", "assay": "Colony survival assay", "assay_type": "cell-based, human", "details": "1 μM, treated once", "outline": "(§3)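 Cells seeded as single cells at 250 per well and treated once the next day with test compound (0–5 μM) for 72 h. Grown until large colonies were visible: 1 week for NIH3T3, 2 weeks for U251MG. Colonies stained with crystal violet for 4 h and counted.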"}, "pYStat3": {"system": "pYStat3", "assay": "Immunoblotting of pStat3 in treated U251MG cells", "assay_type": "cell-based, human", "details": "5 μM, glioma cells, immunoblotting", "outline": "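Whole-cell lysates from U251MG cells given test compound at 5 μM for 0–24 h, or at 0–5 μM for 2 h. Immunoblotted for pY705Stat3 and total Stat3, with GAPDH as loading reference.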"}, "Stat3": {"system": "Stat3", "assay": "Stat3 DNA-binding activity/EMSA of nuclear extracts from treated glioma cells", "assay_type": "cell-based, human", "details": "5 μM, glioma cells, EMSA"}, "Stat1:Stat1": {"target": "T1, Stat1:Stat1 (Mus musculus, UniProt P42225)", "T1 sequence (P42225 2-749 limits assumed)": "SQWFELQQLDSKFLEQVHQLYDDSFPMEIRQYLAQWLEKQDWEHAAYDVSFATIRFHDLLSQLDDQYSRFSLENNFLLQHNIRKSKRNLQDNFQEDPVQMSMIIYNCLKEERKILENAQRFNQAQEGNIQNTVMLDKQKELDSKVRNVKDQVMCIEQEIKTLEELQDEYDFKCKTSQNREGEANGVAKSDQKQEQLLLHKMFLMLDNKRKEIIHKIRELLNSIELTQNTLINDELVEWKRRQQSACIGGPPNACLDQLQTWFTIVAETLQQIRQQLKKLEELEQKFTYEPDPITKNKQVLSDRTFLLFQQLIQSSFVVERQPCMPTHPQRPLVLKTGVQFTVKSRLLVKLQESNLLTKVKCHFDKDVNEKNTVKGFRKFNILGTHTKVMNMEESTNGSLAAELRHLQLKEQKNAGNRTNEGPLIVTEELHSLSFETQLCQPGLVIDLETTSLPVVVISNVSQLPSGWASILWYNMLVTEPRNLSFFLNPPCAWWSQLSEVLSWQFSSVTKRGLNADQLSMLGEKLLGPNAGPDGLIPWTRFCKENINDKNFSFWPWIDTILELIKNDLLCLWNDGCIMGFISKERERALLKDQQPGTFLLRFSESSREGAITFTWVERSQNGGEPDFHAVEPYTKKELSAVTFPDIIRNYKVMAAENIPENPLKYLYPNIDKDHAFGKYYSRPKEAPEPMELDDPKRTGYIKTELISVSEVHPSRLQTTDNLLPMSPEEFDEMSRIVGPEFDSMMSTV", "assay": "Cell-free EMSA, EGF-stimulated NIH3T3/hEGFR nuclear extracts", "assay_type": "biochemical", "details": "5 μM, 30 min pre-incubation", "outline": "(§4)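 Nuclear extracts from EGF-stimulated NIH3T3/hEGFR fibroblasts, containing active Stat1, Stat3 and Stat5, preincubated with 5 μM test compound for 30 min at room temperature. Then incubated 30 min with 32P-labelled probe before EMSA: hSIE (Stat1/Stat3 binding) or MGFe (bovine β-casein element; Stat1/Stat5 binding). STAT:DNA bands quantified as percent of control.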"}, "U251MG cells [5]": {"system": "U251MG cells", "assay": "BrdU incorporation assay", "assay_type": "cell-based, human", "details": "5 μM, at 24 h", "outline": "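U251MG cells on glass coverslips exposed to DMSO or 5 μM test compound for 3–24 h. BrdU (10 micromolar) added for the final 2 h. Fixed in 4% paraformaldehyde for 10 min, stained with anti-BrdU antibody and counterstained with DAPI. Imaged by fluorescence microscopy, and cells counted.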"}, "[6]": {"assay": "Body weights and signs of toxicity in tumor-bearing mice", "assay_type": "in vivo", "details": "2 mg/kg, oral gavage, 33 days"}, "pStat3 [7]": {"system": "pStat3", "assay": "Immunoblots of tumor tissue lysates from treated mice", "assay_type": "in vivo, mouse", "details": "four-to-five cases out of six", "outline": "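After oral dosing, lysates of residual subcutaneous U251MG tumour tissue from treated and 1% DMSO vehicle mice. Immunoblotted for pStat3 and Stat3, with GAPDH as loading reference.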"}, "Stat3:Stat3": {"target": "Stat3:Stat3 (Mus musculus, UniProt P42227)", "sequence (P42227 2-770 limits assumed)": "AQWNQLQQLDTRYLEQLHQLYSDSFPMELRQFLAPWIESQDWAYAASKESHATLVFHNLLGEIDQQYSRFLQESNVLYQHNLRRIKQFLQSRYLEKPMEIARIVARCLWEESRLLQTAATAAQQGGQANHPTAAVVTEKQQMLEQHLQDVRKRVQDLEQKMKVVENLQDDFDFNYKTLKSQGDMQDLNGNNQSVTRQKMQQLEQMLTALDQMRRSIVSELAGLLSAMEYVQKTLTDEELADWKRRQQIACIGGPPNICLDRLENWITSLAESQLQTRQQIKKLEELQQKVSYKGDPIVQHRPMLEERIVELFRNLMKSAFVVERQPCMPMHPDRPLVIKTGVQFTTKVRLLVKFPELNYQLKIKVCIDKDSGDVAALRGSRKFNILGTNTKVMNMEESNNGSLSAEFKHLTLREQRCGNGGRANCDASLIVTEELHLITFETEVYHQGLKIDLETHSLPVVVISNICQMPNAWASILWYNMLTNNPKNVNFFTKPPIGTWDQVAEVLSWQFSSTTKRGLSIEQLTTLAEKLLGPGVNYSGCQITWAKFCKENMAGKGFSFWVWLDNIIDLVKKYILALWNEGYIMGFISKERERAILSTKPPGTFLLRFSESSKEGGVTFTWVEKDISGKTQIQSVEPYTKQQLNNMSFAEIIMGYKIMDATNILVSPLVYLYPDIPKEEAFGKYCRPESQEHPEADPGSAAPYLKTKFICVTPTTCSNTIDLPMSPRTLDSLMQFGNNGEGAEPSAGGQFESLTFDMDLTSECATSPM", "assay": "Cell-free EMSA, nuclear extracts pre-incubated with compound, hSIE probe", "assay_type": "biochemical", "details": "5 μM, 30 min pre-incubation, NIH3T3/v-Src nuclear extracts"}, "U251MG cells [8]": {"system": "U251MG cells", "assay": "Immunofluorescence staining/confocal microscopy of mitosis", "assay_type": "cell-based, human", "details": "15 h treatment", "outline": "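U251MG cells on coverslips synchronised by double thymidine block (2 mM) and released for 9 h. Then given DMSO, 100 nM paclitaxel or 8 μM test compound for 15 h. Fixed in 4% paraformaldehyde, permeabilised with 0.1% digitonin and blocked in 0.2% BSA. Stained with anti-β-tubulin (1:350) and anti-MAP1B (1:300) for 1 h at room temperature, then fluorescent secondaries and DAPI; confocal imaging.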"}, "pErk1/2MAPK [9]": {"system": "pErk1/2MAPK", "assay": "Immunoblotting, U251MG glioma cells", "assay_type": "cell-based, human", "details": "5 μM", "outline": "as §1"}, "pStat3 [10]": {"system": "pStat3", "assay": "Immunoblotting of pStat3 in patient-derived xenograft cells", "assay_type": "cell-based, human", "details": "5 μM, 3 h", "outline": "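Glioma patient-derived xenograft G22 cells (DMEM, 5–10% heat-inactivated FBS) given 5 μM test compound for 0–24 h. Whole-cell lysates immunoblotted for pStat3 and Stat3, with GAPDH as loading reference.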"}, "U251MG cells [11]": {"system": "U251MG cells", "assay": "Scratch assay for migration", "assay_type": "cell-based, human", "details": "5 μM, 19-h treatment", "outline": "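Sub-confluent U251MG monolayers wounded with pipette tips and treated once with test compound (0–5 μM) or DMSO vehicle. Cells allowed to migrate into the denuded area over 19 h, then imaged by microscopy at 10×.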"}, "G22 cells [12]": {"system": "G22 cells", "assay": "Growth of glioma patient-derived xenograft cells in vitro", "assay_type": "cell-based", "details": "Homo sapiens, read-out: inhibitory activity against growth of G22 cells"}, "pStat5": {"system": "pStat5", "assay": "Immunoblotting, EGF-stimulated NIH3T3/hEGFR fibroblasts", "assay_type": "cell-based, mouse", "details": "5 μM pre-treatment", "outline": "as §2"}, "NIH3T3 cells": {"system": "NIH3T3 cells", "assay": "Colony survival assay", "assay_type": "cell-based, mouse", "details": "2.5 μM or less", "outline": "as §3"}, "[13]": {"system": "U251MG subcutaneous tumor xenografts", "assay": "Subcutaneous glioma xenograft tumor growth", "assay_type": "in vivo, mouse", "details": "2 mg/kg, oral gavage, 33 days", "outline": "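Female athymic nude mice, 4 weeks old, injected subcutaneously in the left flank with 7.3 ×10^6 U251MG cells in PBS/matrigel. At 20 days (tumours 170–250 mm3), mice grouped by matched mean tumour size. Dosed 2 mg/kg by oral gavage in 1% DMSO vehicle, three times weekly, for 33 days. Caliper volumes (V = 0.52 × a2 × b) and body weights recorded; paired t test against vehicle.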"}, "G10 cells": {"system": "G10 cells", "assay": "Growth of glioma patient-derived xenograft cells in vitro", "assay_type": "cell-based", "details": "Homo sapiens, read-out: inhibitory activity against growth of G10 cells"}, "pStat1": {"system": "pStat1", "assay": "Immunoblotting, EGF-stimulated NIH3T3/hEGFR fibroblasts", "assay_type": "cell-based, mouse", "details": "5 μM pre-treatment", "outline": "as §2"}, "Stat5:Stat5": {"system": "Stat5:Stat5", "assay": "Cell-free EMSA, EGF-stimulated NIH3T3/hEGFR nuclear extracts, MGFe probe", "assay_type": "biochemical, mouse", "details": "5 μM, 30 min pre-incubation", "outline": "as §4"}, "[14]": {"system": "protein tyrosine phosphatase (PTP)1B", "assay": "Immunoblotting, U251MG glioma cells", "assay_type": "cell-based, human", "details": "5 μM", "outline": "as §1"}, "[15]": {"system": "c-Myc, Bcl-2, Mcl-1 and Bcl-xL expression", "assay": "Immunoblots of Stat3-regulated gene products in U251MG cells", "assay_type": "cell-based, human", "details": "5 μM", "outline": "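Whole-cell lysates prepared from U251MG cells given 5 μM test compound for 0–24 h, with 0.025% DMSO as control. Immunoblotted for c-Myc, Bcl-2, Bcl-xL, Mcl-1, pStat3 and Stat3, with GAPDH as loading reference.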"}}, "data": [{"smiles": "C/C=C(\\C)C(=O)O[C@H]1C[C@@H](C)[C@]2(O)CC[C@](C)(/C=C3/OC(=O)C(COC(C)=O)=C31)O2", "note": "[Compound 6]", "values": [{"measurement": "effect on pJAK2", "setting": "pJAK2", "result": "apparent moderate increase"}, {"measurement": "3D spheroid growth", "setting": "G22 cells [1]", "result": "decreased 3D spheroid growth"}, {"measurement": "effect on EGF-stimulated pErk1/2MAPK levels", "setting": "pErk1/2MAPK [2]", "result": "no effect"}, {"measurement": "effect on pS-Akt levels", "setting": "pS-Akt", "result": "no effects"}, {"measurement": "inhibition at 5 µM", "setting": "G12 cells", "result": "25 to 35", "unit": "%"}, {"measurement": "effect on SOCS3 levels", "setting": "[3]", "result": "no effects"}, {"measurement": "U251MG colony formation", "setting": "U251MG cells [4]", "result": "completely inhibited"}, {"measurement": "effect on pStat3 in treated tumor cells", "setting": "pYStat3", "result": "strongly inhibited"}, {"measurement": "effect on Stat3 DNA-binding activity in treated tumor cells", "setting": "Stat3", "result": "strongly inhibited"}, {"measurement": "effect on Stat1:Stat1 activity, cell-free EMSA", "setting": "Stat1:Stat1", "result": "weak effects"}, {"measurement": "cell proliferation measured by BrdU incorporation", "setting": "U251MG cells [5]", "result": "significantly impaired"}, {"measurement": "body weights or obvious signs of toxicity", "setting": "[6]", "result": "No significant changes"}, {"measurement": "pStat3 and Stat3 levels in residual tumor tissues", "setting": "pStat3 [7]", "result": "lower"}, {"measurement": "Stat3:Stat3/DNA-binding activity (complexation), cell-free EMSA", "setting": "Stat3:Stat3", "result": "diminished"}, {"measurement": "chromatid structures and sister-chromatids segregation (mitosis)", "setting": "U251MG cells [8]", "result": "caused defects"}, {"measurement": "effect on pErk1/2MAPK levels", "setting": "pErk1/2MAPK [9]", "result": "no effects"}, {"measurement": "effect on Phospho-Stat3 in G22 cells", "setting": "pStat3 [10]", "result": "strongly inhibited"}, {"measurement": "migration into the denuded area", "setting": "U251MG cells [11]", "result": "slowed migration"}, {"measurement": "inhibition at 5 µM", "setting": "G22 cells [12]", "result": "45 to 60", "unit": "%"}, {"measurement": "effect on EGF-stimulated pStat5 levels", "setting": "pStat5", "result": "no effect"}, {"measurement": "effects on NIH3T3 colony numbers", "setting": "NIH3T3 cells", "result": "moderate or none"}, {"measurement": "growth of subcutaneous U251MG xenografts", "setting": "[13]", "result": "inhibited growth"}, {"measurement": "inhibition at 5 µM", "setting": "G10 cells", "result": "45 to 60", "unit": "%"}, {"measurement": "effect on EGF-stimulated pStat1 levels", "setting": "pStat1", "result": "no effect"}, {"measurement": "effect on Stat5:Stat5 activity, cell-free EMSA", "setting": "Stat5:Stat5", "result": "weak effects"}, {"measurement": "effect on PTP1B levels", "setting": "[14]", "result": "no effects"}, {"measurement": "c-Myc, Bcl-2, Mcl-1 and Bcl-xL expression", "setting": "[15]", "result": "down regulated"}]}]}
